According to ChEMBL document CHEMBL1143064, “Novel 9a-carbamoyl- and 9a-thiocarbamoyl-3-decladinosyl-6-hydroxy and 6-methoxy derivatives of 15-membered macrolides” (Bioorg Med Chem, 2007):
Values after ≈ are worked out from the molar mass of the structure shown.

Legend:
[1] = test system: Staphylococcus aureus; assay: Antibacterial activity against Staphylococcus aureus-M after 24 hrs by microdilution method; assay type: functional
Summary of the method: (§1)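 Broth microdilution in Mueller–Hinton medium run on an automated liquid handler. Compounds dissolved in DMF (5 mg/ml stock) and tested in medium from 64 to 0.125 µg/ml. Plates incubated 24 h at 37 °C, then growth read as absorbance at 600 nm. MIC taken as the concentration giving 90% growth inhibition.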

[2] = test system: Staphylococcus aureus; assay: Antibacterial activity against Staphylococcus aureus-cMLS after 24 hrs by microdilution method; assay type: functional; summary of the method: as §1
[3] = test system: Saccharomyces cerevisiae; assay: Toxicity against Saccharomyces cerevisiae; assay type: organism-based; conditions: in vivo
Summary of the method: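 Yeast used as a surrogate for eukaryotic cell toxicity. Microdilution in Mueller–Hinton medium with compound from a DMF stock (5 mg/ml), final range 64 to 0.125 µg/ml. Incubated 24 h at 37 °C, with optical density read at 600 nm. MIC defined as the concentration inhibiting growth by 90%.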

[4] = test system: Haemophilus influenzae; assay: Antibacterial activity against Haemophilus influenzae after 24 hrs by microdilution method; assay type: functional; summary of the method: as §1
[5] = test system: Streptococcus pneumoniae; assay: Antibacterial activity against Streptococcus pneumoniae after 24 hrs by microdilution method; assay type: functional; summary of the method: as §1
[6] = test system: Streptococcus pyogenes; assay: Antibacterial activity against Streptococcus pyogenes-M after 24 hrs by microdilution method; assay type: functional; summary of the method: as §1
[7] = test system: Streptococcus pyogenes; assay: Antibacterial activity against Streptococcus pyogenes after 24 hrs by microdilution method; assay type: functional; summary of the method: as §1
[8] = test system: Streptococcus pneumoniae; assay: Antibacterial activity against Streptococcus pneumoniae-M after 24 hrs by microdilution method; assay type: functional; summary of the method: as §1

| SMILES | MIC [1] [µg/mL] | MIC [2] [µg/mL] | Activity [3] | MIC [4] [µg/mL] | MIC [5] [µg/mL] | MIC [6] [µg/mL] | MIC [7] [µg/mL] | MIC [8] [µg/mL] |
| --- | --- | --- | --- | --- | --- | --- | --- | --- |
| CC[C@H]1OC(=O)/C(C)=C\[C@H](C)[C@@H](O[C@@H]2O[C@H](C)C[C@H](N(C)C)[C@H]2O)[C@](C)(OC)C[C@@H](C)CN(C(=O)NC(C)C)[C@H](C)[C@@H](O)[C@]1(C)O | > 64 | > 64 | Non-toxic | > 64 | 8 (≈ 12.2 µM) | > 64 | 16 (≈ 24.3 µM) | > 64 |
| CC[C@H]1OC(=O)[C@H](C)C2O[C@@](C)(C[C@@H](C)CN(C(=O)Nc3ccc(Cl)cc3Cl)[C@H](C)[C@@H](O)[C@]1(C)O)[C@H](O[C@@H]1O[C@H](C)C[C@H](N(C)C)[C@H]1O)[C@H]2C | > 64 | > 64 | Non-toxic | > 64 | > 64 | > 64 | > 64 | > 64 |
| CC[C@H]1OC(=O)[C@H](C)[C@@H](OC(=O)Cc2ccc([N+](=O)[O-])cc2)[C@H](C)[C@@H](O[C@@H]2O[C@H](C)C[C@H](N(C)C)[C@H]2O)[C@](C)(O)C[C@@H](C)CN(C(=O)Nc2ccc(Cl)cc2Cl)[C@H](C)[C@@H](O)[C@]1(C)O | 32 (≈ 34.5 µM) | 32 (≈ 34.5 µM) | Non-toxic | 32 (≈ 34.5 µM) | 2 (≈ 2.16 µM) | 32 (≈ 34.5 µM) | 4 (≈ 4.31 µM) | 4 (≈ 4.31 µM) |
| CC[C@H]1OC(=O)[C@H](C)C2O[C@@](C)(C[C@@H](C)CN(C(=O)NC(C)C)[C@H](C)[C@@H](O)[C@]1(C)O)[C@H](O[C@@H]1O[C@H](C)C[C@H](N(C)C)[C@H]1O)[C@H]2C | > 64 | > 64 | Non-toxic | > 64 | > 64 | > 64 | > 64 | > 64 |
| CCNC(=O)N1C[C@H](C)C[C@@](C)(O)[C@H](O[C@@H]2O[C@H](C)C[C@H](N(C)C)[C@H]2O)[C@@H](C)[C@H](O)[C@@H](C)C(=O)O[C@H](CC)[C@@](C)(O)[C@H](O)[C@H]1C | > 64 | > 64 | Non-toxic | > 64 | > 64 | > 64 | > 64 | > 64 |
| CC[C@H]1OC(=O)[C@H](C)[C@@H](O)[C@H](C)[C@@H](O[C@@H]2O[C@H](C)C[C@H](N(C)C)[C@H]2O)[C@](C)(O)C[C@@H](C)CN(C(=S)NCc2ccccc2)[C@H](C)[C@@H](O)[C@]1(C)O | > 64 | > 64 | Non-toxic | > 64 | > 64 | > 64 | > 64 | > 64 |
| CC[C@H]1OC(=O)[C@H](C)C2(O)O[C@@](C)(C[C@@H](C)CN(C(=O)Nc3ccc(Cl)cc3Cl)[C@H](C)[C@@H](O)[C@]1(C)O)[C@H](O[C@@H]1O[C@H](C)C[C@H](N(C)C)[C@H]1O)[C@H]2C | > 64 | > 64 | Non-toxic | > 64 | > 64 | > 64 | > 64 | > 64 |
| CC[C@H]1OC(=O)[C@H](C)[C@@H](O)[C@H](C)[C@@H](O[C@@H]2O[C@H](C)C[C@H](N(C)C)[C@H]2O)[C@](C)(O)C[C@@H](C)CN(C(=O)Nc2cccc(C(F)(F)F)c2)[C@H](C)[C@@H](O)[C@]1(C)O | > 64 | > 64 | Non-toxic | > 64 | > 64 | > 64 | > 64 | > 64 |
| CC[C@H]1OC(=O)[C@H](C)[C@@H](O)[C@H](C)[C@@H](O[C@@H]2O[C@H](C)C[C@H](N(C)C)[C@H]2O)[C@](C)(O)C[C@@H](C)CN(C(=S)Nc2cccc(C(F)(F)F)c2)[C@H](C)[C@@H](O)[C@]1(C)O | > 64 | > 64 | Non-toxic | > 64 | > 64 | > 64 | > 64 | > 64 |
| C=CCNC(=S)N1C[C@H](C)C[C@@](C)(O)[C@H](O[C@@H]2O[C@H](C)C[C@H](N(C)C)[C@H]2O)[C@@H](C)[C@H](O)[C@@H](C)C(=O)O[C@H](CC)[C@@](C)(O)[C@H](O)[C@H]1C | > 64 | > 64 | Non-toxic | > 64 | > 64 | > 64 | > 64 | > 64 |
| CC[C@H]1OC(=O)[C@H](C)[C@@H](O[C@H]2C[C@@](C)(OC)[C@@H](O)[C@H](C)O2)[C@H](C)[C@@H](O[C@@H]2O[C@H](C)C[C@H](N(C)C)[C@H]2O)[C@](C)(OC)C[C@@H](C)CN[C@H](C)[C@@H](O)[C@]1(C)O | > 64 | > 64 | Non-toxic | 8 (≈ 10.7 µM) | 0.5 (≈ 0.668 µM) | 16 (≈ 21.4 µM) | 1 (≈ 1.34 µM) | 16 (≈ 21.4 µM) |
| CC[C@H]1OC(=O)[C@H](C)[C@@H](O)[C@H](C)[C@@H](O[C@@H]2O[C@H](C)C[C@H](N(C)C)[C@H]2O)[C@](C)(O)C[C@@H](C)CN(C(=O)NCc2ccccc2)[C@H](C)[C@@H](O)[C@]1(C)O | > 64 | > 64 | Non-toxic | > 64 | > 64 | > 64 | > 64 | > 64 |
| CC[C@H]1OC(=O)[C@H](C)[C@@H](O)[C@H](C)[C@@H](O[C@@H]2O[C@H](C)C[C@H](N(C)C)[C@H]2O)[C@](C)(O)C[C@@H](C)CN(C(=O)Nc2ccccc2C(F)(F)F)[C@H](C)[C@@H](O)[C@]1(C)O | > 64 | > 64 | Non-toxic | > 64 | > 64 | > 64 | > 64 | > 64 |
| CC[C@H]1OC(=O)[C@H](C)[C@@H](O)[C@H](C)[C@@H](O[C@@H]2O[C@H](C)C[C@H](N(C)C)[C@H]2O)[C@](C)(OC)C[C@@H](C)CN(C(=O)Nc2ccc(Cl)cc2Cl)[C@H](C)[C@@H](O)[C@]1(C)O | > 64 | > 64 | Non-toxic | > 64 | > 64 | > 64 | > 64 | > 64 |
| CC[C@H]1OC(=O)[C@H](C)C(=O)[C@H](C)[C@@H](O[C@@H]2O[C@H](C)C[C@H](N(C)C)[C@H]2O)[C@](C)(OC)C[C@@H](C)CN(C(=O)NC(C)C)[C@H](C)[C@@H](O)[C@]1(C)O | > 64 | > 64 | Non-toxic | > 64 | 8 (≈ 11.9 µM) | > 64 | 16 (≈ 23.7 µM) | > 64 |
| CC[C@H]1OC(=O)[C@H](C)[C@@H](O[C@H]2C[C@@](C)(OC)[C@@H](O)[C@H](C)O2)[C@H](C)[C@@H](O[C@@H]2O[C@H](C)C[C@H](N(C)C)[C@H]2O)[C@](C)(O)C[C@@H](C)C(=O)[C@H](C)[C@@H](O)[C@]1(C)O [ERYTHROMYCIN] | > 64 | > 64 | – | 4 (≈ 5.45 µM) | 0.125 (≈ 0.17 µM) | 8 (≈ 10.9 µM) | 0.125 (≈ 0.17 µM) | 8 (≈ 10.9 µM) |
| CC[C@H]1OC(=O)[C@H](C)[C@@H](O)[C@H](C)[C@@H](O[C@@H]2O[C@H](C)C[C@H](N(C)C)[C@H]2O)[C@](C)(OC)C[C@@H](C)CN(C(=O)NC(C)C)[C@H](C)[C@@H](O)[C@]1(C)O | > 64 | > 64 | Non-toxic | > 64 | 32 (≈ 47.3 µM) | > 64 | > 64 | > 64 |
| CC[C@H]1OC(=O)[C@H](C)[C@@H](O)[C@H](C)[C@@H](O[C@@H]2O[C@H](C)C[C@H](N(C)C)[C@H]2O)[C@](C)(O)C[C@@H](C)CN(C(=O)Nc2ccc(Cl)cc2Cl)[C@H](C)[C@@H](O)[C@]1(C)O | > 64 | > 64 | Non-toxic | > 64 | > 64 | > 64 | > 64 | > 64 |
| CC[C@H]1OC(=O)/C(C)=C\[C@H](C)[C@@H](O[C@@H]2O[C@H](C)C[C@H](N(C)C)[C@H]2O)[C@](C)(OC)C[C@@H](C)CN(C(=O)Nc2ccc(Cl)cc2Cl)[C@H](C)[C@@H](O)[C@]1(C)O | > 64 | > 64 | Non-toxic | > 64 | 8 (≈ 10.5 µM) | > 64 | 32 (≈ 42.1 µM) | 16 (≈ 21 µM) |
| CC[C@H]1OC(=O)[C@H](C)[C@@H](O)[C@H](C)[C@@H](O[C@@H]2O[C@H](C)C[C@H](N(C)C)[C@H]2O)[C@](C)(O)C[C@@H](C)CN(C(=O)NC(C)(C)C)[C@H](C)[C@@H](O)[C@]1(C)O | > 64 | > 64 | Non-toxic | > 64 | > 64 | > 64 | > 64 | > 64 |
| CC[C@H]1OC(=O)[C@H](C)C(=O)[C@H](C)[C@@H](O[C@@H]2O[C@H](C)C[C@H](N(C)C)[C@H]2O)[C@](C)(OC)C[C@@H](C)CN(C(=O)Nc2ccc(Cl)cc2Cl)[C@H](C)[C@@H](O)[C@]1(C)O | > 64 | > 64 | Non-toxic | > 64 | 8 (≈ 10.3 µM) | > 64 | 16 (≈ 20.6 µM) | 8 (≈ 10.3 µM) |
| CC[C@H]1OC(=O)[C@H](C)[C@@H](O)[C@H](C)[C@@H](O[C@@H]2O[C@H](C)C[C@H](N(C)C)[C@H]2O)[C@](C)(O)C[C@@H](C)CN(C(=O)NC(C)C)[C@H](C)[C@@H](O)[C@]1(C)O | > 64 | > 64 | Non-toxic | > 64 | > 64 | > 64 | > 64 | > 64 |
